Tests used:
[1] = organism: Mus musculus; assay: In vitro degradation rate constant in Mouse serum; type: ADME
How it was run: (§1)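 Prodrug added from DMSO standard to an initial 50 or 10 µg/mL in one of four media at 37 °C with shaking: fresh human serum, fresh mouse serum, mouse brain homogenate (1:1 g/mL in physiological phosphate buffer), or phosphate buffer pH 7.4. Sampled 0–10 h. Dihydropyridine, quaternary salt and parent drug were measured by ion-pair HPLC at 260 nm. k is the terminal-phase ln(concentration)–time regression slope, with the associated half-life.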

[2] = In vitro degradation rate constant in phosphate buffer at pH 7.4; type: ADME; how it was run: as §1
[3] = Half life in Mouse brain hom; type: ADME, organism-based; details: brain homogenate; how it was run: as §1
[4] = Half life in Mouse serum; type: ADME, organism-based; how it was run: as §1
[5] = Half life in phosphate buffer at pH 7.4; type: ADME; how it was run: as §1
[6] = organism: Mus musculus; assay: In vitro degradation rate constant Mouse brain hom; type: ADME; how it was run: as §1
[7] = organism: Homo sapiens; assay: In vitro degradation rate constant in Human serum; type: ADME; how it was run: as §1
[8] = In vitro anti-HIV activity was determined in peripheral blood mononuclear cells.; type: functional, Homo sapiens
[9] = Half life in Human serum; type: ADME, organism-based; how it was run: as §1
[10] = in vivo; details: serum
[11] = in vivo; details: brain
[12] = (§2) Half life of the compound; type: ADME
[13] = as §2; type: functional
[14] = serum
[15] = Relative brain exposure of the compound

Compound | Rate constant [1] [h⁻¹] | Rate constant [2] [h⁻¹] | half-life [3] [h] | half-life [4] [h] | half-life [5] [h] | Rate constant [6] [h⁻¹] | Rate constant [7] [h⁻¹] | EC50 [8] [nM] | half-life [9] [h] | AUC [10] [ng·h/mL] | AUC [11] [ng·h/mL] | T1/2 [12] [h] | EC50 ([8]; Homo sapiens) [nM] | AUC [ng·h/mL] | half-life [12] [h] | AUC [14] [ng·h/mL] | Rel brain exposure [15] | T1/2 [13] [h]
CN1C=CCC(C(=O)OC[C@H]2O[C@@H](n3ccc(=O)[nH]c3=O)C[C@@H]2N=[N+]=[N-])=C1 | 1.24 | 0.33 | 0.17 | 0.56 | 2.13 | 4.15 | 0.16 | 1000 | 4.33 | 4430 |  |  |  |  |  |  |  | 
C[n+]1cccc(C(=O)OC[C@H]2O[C@@H](n3ccc(=O)[nH]c3=O)C[C@@H]2N=[N+]=[N-])c1.[I-] | 1.36 | 0.8 | 0.65 | 0.51 | 0.87 | 1.07 | 0.14 |  | 4.95 | 1210 | 3910 |  |  |  |  |  |  | 
Cc1cn([C@H]2C[C@H](N=[N+]=[N-])[C@@H](COC(=O)C3=CN(C)C=CC3)O2)c(=O)[nH]c1=O | 0.49 | 0.21 | 0.18 | 1.4 | 3.23 | 3.89 | 0.09 |  | 7.7 | 1270 |  |  | 1.6 |  |  |  |  | 
Cc1cn([C@H]2C[C@H](N=[N+]=[N-])[C@@H](COC(=O)c3ccc[n+](C)c3)O2)c(=O)[nH]c1=O.[I-] | 0.64 | 0.55 | 1.69 | 1.08 | 1.25 | 0.41 | 0.02 |  | 34.6 | 600 | 1290 |  |  |  |  |  |  | 

The next lines start with results.

Rate constant [1] [h⁻¹] | Rate constant [2] [h⁻¹] | half-life [3] [h] | half-life [4] [h] | half-life [5] [h] | Rate constant [6] [h⁻¹] | Rate constant [7] [h⁻¹] | EC50 [8] [nM] | half-life [9] [h] | AUC [10] [ng·h/mL] | AUC [11] [ng·h/mL] | T1/2 [12] [h] | EC50 ([8]; Homo sapiens) [nM] | AUC [ng·h/mL] | half-life [12] [h] | AUC [14] [ng·h/mL] | Rel brain exposure [15] | Compound | T1/2 [13] [h]
 |  |  |  |  |  |  |  |  | 25800 |  | 0.84 | 200 | 2090 |  |  |  | [N-]=[N+]=N[C@H]1C[C@H](n2ccc(=O)[nH]c2=O)O[C@@H]1CO (stereo in doubt; form 2) [NAVURIDINE] | 
 |  |  |  |  |  |  |  |  | 26600 |  |  | 2 |  | 0.54 | 25380 |  | Cc1cn([C@H]2C[C@H](N=[N+]=[N-])[C@@H](CO)O2)c(=O)[nH]c1=O [ZIDOVUDINE] | 15.8
 |  |  |  |  |  |  |  |  |  |  | 4.34 |  | 11430 |  | 25790 | 5.47 | [N-]=[N+]=N[C@H]1C[C@H](n2ccc(=O)[nH]c2=O)O[C@@H]1CO (stereo in doubt; form 1) [NAVURIDINE] | 

Reference: ChEMBL document CHEMBL1124875, “Brain targeting of anti-HIV nucleosides: synthesis and in vitro and in vivo studies of dihydropyridine derivatives of 3'-azido-2',3'-dideoxyuridine and 3'-azido-3'-deoxythymidine” (J Med Chem, 1990)
